Consider 19 compounds from ChEMBL document CHEMBL1268931, “Tailored α-methylene-γ-butyrolactones and their effects on growth suppression in pancreatic carcinoma cells” (Bioorg Med Chem Lett, 2010).

The test system of data set [1] is MIA PaCa-2. Nature of the data set: Cytotoxicity against human MIAPaCa2 cells assessed as cell growth at 10 uM after 72 hrs by MTT assay relative to untreated control. The note with it: MIA PaCa-2, 72 h, read-out: Activity. The data set is classed as functional. The gist of the method:
(§1)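 After 72 h of exposure, growth was read with MTS (CellTiter 96 AQueous One) colorimetric reagent as percent of control-treated cells (100%). Mean of at least two independent experiments run in triplicate.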
(Formazan colour is commonly taken as a measure of viable cells.)

Data set [2] relates to PANC-1. Put plainly: Cytotoxicity against human PANC1 cells assessed as cell growth at 10 uM after 72 hrs by MTT assay relative to untreated control. The note with it: PANC-1, 72 h, read-out: Activity. Type of data set: functional. The method, boiled down:
as §1

Data set [3] deals with BXPC-3. Put plainly: Cytotoxicity against human BxPC3 cells assessed as cell growth at 10 uM after 72 hrs by MTT assay relative to untreated control. Type of data set: functional. The note with it: BXPC-3, 72 h, read-out: Activity. The method, boiled down: as §1
For data set [4], the system named is MIA PaCa-2. Nature of the data set: Cytotoxicity against human MIAPaCa2 cells assessed as cell growth at 1 uM after 72 hrs by MTT assay relative to untreated control. Type of data set: functional. The note with it: MIA PaCa-2, 72 h, read-out: Activity. The gist of the method:
as §1

Data set [5] has as its system BXPC-3. Put plainly: Cytotoxicity against human BxPC3 cells assessed as cell growth at 1 uM after 72 hrs by MTT assay relative to untreated control. Type of data set: functional. The note with it: BXPC-3, 72 h, read-out: Activity. The method, boiled down:
as §1

Data set [6] is described as follows: Toxicity against human normal Hematopoietic Progenitor Cells isolated from human cord blood at 1 uM after 18 hrs by MTT assay relative to untreated control.
In data set [7] the test system is PANC-1. Nature of the data set: Cytotoxicity against human PANC1 cells assessed as cell growth at 1 uM after 72 hrs by MTT assay relative to untreated control. The data set is classed as functional. The note with it: PANC-1, 72 h, read-out: Activity. The gist of the method: as §1

As for `C/C=C1\C(=O)O[C@@H](c2ccc([N+](=O)[O-])cc2)[C@H]1C` (relative stereo), the growth at 10 µM in data set [1] was 110%; in data set [2], 106%; in data set [3], 117%.

`C=C1CC(c2ccccc2)OC1=O` (stereo not given): the growth at 10 µM in data set [1] is 106%; in data set [2], 135%; in data set [3], 136%.

As to `C=C1C(=O)OCC1c1ccccc1` (stereo not given), the values for the growth at 10 µM in data set [1], in data set [2] and in data set [3] were 14%, 31% and 40%, respectively.

Regarding `C/C=C1\C(=O)O[C@H](c2ccc(OC)cc2)[C@H]1C` (relative stereo), the growth at 10 µM in data set [1] is 124%; in data set [2], 139%; in data set [3], 179%.

As to `C=C1C(=O)O[C@H](c2ccc(C)cc2)[C@H]1c1ccccc1` (relative stereo), the values for the growth at 10 µM in data set [1], in data set [2] and in data set [3] were 2%, 0% and 0%, respectively. Besides, the growth at 1 µM in data set [4] amounted to 26%; in data set [5], 67%; in data set [7], 105%. In addition, the Activity entry in data set [6] was “Non-toxic”.

With `C=C1C(=O)O[C@@H](c2ccc3ccccc3c2)[C@H]1c1ccccc1` (relative stereo), the growth at 10 µM in data set [1] was found to be 6%; in data set [2], 33%; in data set [3] it was 1%. The figures for the growth at 1 µM in data set [4], in data set [5] and in data set [7] were 125%, 104% and 98%, respectively.

With `C=C1C(=O)O[C@@H](C2CCCCC2)[C@H]1c1ccccc1` (relative stereo), the growth at 10 µM was 81% in data set [1], 104% in data set [2] and 95% in data set [3].

`C=C1C(=O)O[C@@H](c2c(F)c(F)c(F)c(F)c2F)[C@H]1C` (relative stereo): the results for the growth at 10 µM in data set [1], in data set [2] and in data set [3] were 53%, 70% and 89%, respectively. The growth at 1 µM in data set [4] is 120%; in data set [5], 98%; in data set [7] it was 86%.

Turning to `C/C1=C\CC[C@@]2(C)O[C@@H]2[C@H]2OC(=O)C(CN(C)C)[C@@H]2CC1` (stereo not given in full) [DIMETHYLAMINOPARTHENOLIDE], the growth at 10 µM stood at 2% in data set [1], 17% in data set [2] and 7% in data set [3]. Also, the growth at 1 µM in data set [4] came to 73%; in data set [5] it was 92%; in data set [7] it was 117%. Also, in data set [6], the Activity entry is listed as “Non-toxic”.

Take `C=C1C(=O)O[C@@H]2C3O[C@]3(C)CC/C=C(\C)CC[C@@H]12` (stereo not given in full): the values for the growth at 10 µM in data set [1], in data set [2] and in data set [3] were 3%, 12% and 6%, respectively. The growth at 1 µM in data set [4] was determined as 78%; in data set [5], 92%; in data set [7], 132%.

`C=C1C(=O)O[C@H](c2ccccc2)[C@H]1c1ccccc1` (relative stereo): the growth at 10 µM in data set [1], in data set [2] and in data set [3] was 1% each time. The growth at 1 µM was found to be 30% in data set [4], 86% in data set [5] and 116% in data set [7]. Also, in data set [6], the Activity entry was “Non-toxic”.

Regarding `C=C1C(=O)O[C@@H](c2ccc(OC)cc2)[C@H]1C` (relative stereo), the growth at 10 µM in data set [1] came to 9%; in data set [2], 32%; in data set [3], 13%. Also, the results for the growth at 1 µM in data set [4], in data set [5] and in data set [7] were 109%, 128% and 130%, respectively.

Turning to `C=C1C(=O)O[C@H](c2ccc3ccccc3c2)[C@H]1C` (relative stereo), the growth at 10 µM in data set [1] came out at 4%; in data set [2], 22%; in data set [3] it was 27%. The growth at 1 µM in data set [4] was determined as 74%; in data set [5], 113%; in data set [7] it was 139%.

As to `C=C1C(=O)O[C@H](c2ccc(C(F)(F)F)cc2)[C@H]1c1ccccc1` (relative stereo), the growth at 10 µM in data set [1] amounted to 5%; in data set [2], 33%; in data set [3], 13%. The growth at 1 µM is 142% in data set [4], 138% in data set [5] and 152% in data set [7].

For the compound `C=C1C(=O)O[C@H](c2ccc3ccccc3c2)[C@H]1c1ccccc1` (relative stereo), the growth at 10 µM worked out at 3% in data set [1], 13% in data set [2] and 1% in data set [3]. The growth at 1 µM in data set [4] turned out to be 29%; in data set [5], 60%; in data set [7], 53%. Besides, the Activity entry in data set [6] is “Non-toxic”.

With `C=C1C(=O)O[C@@H](C(C)C)[C@H]1C` (relative stereo), the growth at 10 µM in data set [1] is 143%; in data set [2], 119%; in data set [3], 153%.

On to `C=C1C(=O)O[C@@H](c2ccccc2)[C@H]1C` (relative stereo), for which the growth at 10 µM in data set [1] turned out to be 14%; in data set [2], 62%; in data set [3] it was 41%. Moreover, the figures for the growth at 1 µM in data set [4], in data set [5] and in data set [7] were 114%, 98% and 143%, respectively.

Turning to `C=C1C(=O)O[C@@H](c2ccccc2)[C@H]1c1ccccc1` (relative stereo), the growth at 10 µM in data set [1] is 3%; in data set [2] it was 38%; in data set [3], 8%. The growth at 1 µM in data set [4] was 32%; in data set [5] it was 51%; in data set [7], 108%.

Consider `C=C1C(=O)O[C@H](c2ccc(OC)cc2)[C@H]1c1ccccc1` (relative stereo), for which the growth at 10 µM in data set [1], in data set [2] and in data set [3] was 0% each time. The growth at 1 µM in data set [4] was 54%; in data set [5] it was 73%; in data set [7] it was 80%.
